Results as given in ChEMBL document CHEMBL1126265, “Novel 5-HT3 antagonists: indol-3-ylspiro(azabicycloalkane-3,5'(4'H)-oxazoles)” (J Med Chem, 1992).

The compounds below were run against T1, Serotonin 3 (5-HT3) receptor (Rattus norvegicus, UniProt P35563+Q9JJ16) (assay: Compound was evaluated for the displacement of [3H]Q-ICS-205-930 from 5-HT3 recognition sites in rat brain membranes).
T1 sequence (P35563 whole entry): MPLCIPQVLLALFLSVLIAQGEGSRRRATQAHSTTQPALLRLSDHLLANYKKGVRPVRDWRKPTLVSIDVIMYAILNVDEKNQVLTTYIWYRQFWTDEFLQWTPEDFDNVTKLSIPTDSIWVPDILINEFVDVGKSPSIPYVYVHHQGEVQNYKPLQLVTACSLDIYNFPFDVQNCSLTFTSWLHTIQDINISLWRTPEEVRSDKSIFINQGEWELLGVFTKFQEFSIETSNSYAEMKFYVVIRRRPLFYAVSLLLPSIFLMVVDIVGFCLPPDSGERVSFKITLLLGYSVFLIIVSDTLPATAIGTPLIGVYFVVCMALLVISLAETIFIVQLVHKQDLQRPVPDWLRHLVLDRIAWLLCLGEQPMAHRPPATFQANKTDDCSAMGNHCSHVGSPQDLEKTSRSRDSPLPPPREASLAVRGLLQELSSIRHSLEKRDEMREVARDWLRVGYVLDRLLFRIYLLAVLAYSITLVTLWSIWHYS
T1 sequence (Q9JJ16 whole entry): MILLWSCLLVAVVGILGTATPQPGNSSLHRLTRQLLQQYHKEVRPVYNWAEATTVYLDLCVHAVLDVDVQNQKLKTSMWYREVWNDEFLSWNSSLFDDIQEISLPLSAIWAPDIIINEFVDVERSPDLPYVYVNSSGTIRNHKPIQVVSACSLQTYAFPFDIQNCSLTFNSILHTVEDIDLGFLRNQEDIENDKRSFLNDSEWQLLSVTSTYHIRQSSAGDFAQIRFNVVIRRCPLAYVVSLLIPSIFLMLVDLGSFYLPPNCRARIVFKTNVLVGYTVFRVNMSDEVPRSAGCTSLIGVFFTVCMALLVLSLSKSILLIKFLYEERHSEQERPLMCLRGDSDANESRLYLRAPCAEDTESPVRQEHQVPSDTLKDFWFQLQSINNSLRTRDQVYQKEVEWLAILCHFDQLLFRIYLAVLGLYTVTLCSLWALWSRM
Type: cell membranes
Method in brief: (§1)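 Value reported as mean ± SEM where n ≥ 3 independent determinations; where no SEM is given, mean of two independent determinations, individual values typically within ±10% of the mean.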

| SMILES | IC50 [nM] |
| --- | --- |
| Cn1c([Si](C)(C)C)c(C2=NCC3(CN4CCC3CC4)O2)c2ccccc21 (stereo not given) | 155 |
| CN1[C@@H]2CC[C@H]1C[C@@H](OC(=O)c1c[nH]c3ccccc13)C2 [TROPISETRON] | 1.26 |

What follows are compounds tested against T1, Serotonin 3 (5-HT3) receptor (assay: Displacement of [3H]Q-ICS-205-930 from 5-hydroxytryptamine 3 receptor recognition sites in rat brain membranes).
Type: cell membranes
Method in brief: as §1

| SMILES | IC50 [nM] |
| --- | --- |
| Cn1cc(C2=NC[C@]3(CN4CCC3CC4)O2)c2ccccc21 | 2.88 |
| Cn1cc(C2=NCC3(CN4CCC3CC4)O2)c2ccccc21 (stereo not given) | 3.16 |
| Cn1cc(C2=NC[C@@]3(CN4CCC3CC4)O2)c2ccccc21 | 2.57 |
| C#CCn1cc(C2=NCC3(CN4CCC3CC4)O2)c2ccccc21 (stereo not given) | 6.17 |
| Cn1cc(C2=NCC3(CN4CCC3CC4)O2)c2cc(N)ccc21 (stereo not given) | 575 |
| Cc1ccc2c(c1)c(C1=NCC3(CN4CCC3CC4)O1)cn2C (stereo not given) | 132 |
| Cc1cccc2c(C3=NCC4(CN5CCC4CC5)O3)cn(C)c12 (stereo not given) | 8.91 |
| CN1CCC2(CC1)CN=C(c1cn(C)c3ccccc13)O2 | 158 |
| Cn1cc(C2=NCC3(CC4CCC(C3)N4Cc3ccccc3)O2)c2ccccc21 (stereo not given) | 174 |
| Cn1cc(C2=NCC3(CN4CCC3CC4)O2)c2cc(F)ccc21 (stereo not given) | 14.8 |
| Cn1cc(C2=NCC3(C[N+]4([O-])CCC3CC4)O2)c2ccccc21 (stereo not given) | 2630 |
| c1ccc2c(C3=NCC4(CN5CCC4CC5)O3)[nH]nc2c1 (stereo not given) | 26.3 |
| c1ccc2c(C3=NCC4(CN5CCC4CC5)O3)csc2c1 (stereo not given) | 26.9 |
| Cn1c(I)c(C2=NCC3(CN4CCC3CC4)O2)c2ccccc21 (stereo not given) | 26.9 |
| Cn1cc(C2=NCC3(CC4CCC(C3)N4)O2)c2ccccc21 (stereo not given) | 11.2 |
| Cn1cc(C2=NC[C@@]3(C[N@@]4CC[C@@H]3C4)O2)c2ccccc21 | 3.47 |
| C=CCn1cc(C2=NCC3(CN4CCC3CC4)O2)c2ccccc21 (stereo not given) | 7.94 |

| SMILES | IC50 [nM] |
| --- | --- |
| CCn1cc(C2=NCC3(CN4CCC3CC4)O2)c2ccccc21 (stereo not given) | 13.5 |
| CC(=O)c1c(C2=NCC3(CN4CCC3CC4)O2)c2ccccc2n1C (stereo not given) | 6.46 |
| Cn1cc(C2=NC[C@]3(C[N@@]4CC[C@@H]3C4)O2)c2ccccc21 | 3.09 |
| COc1ccc2c(c1)c(C1=NCC3(CN4CCC3CC4)O1)cn2C (stereo not given) | 263 |
| COc1cccc(C2=NCC3(CN4CCC3CC4)O2)c1 (stereo not given) | 407 |
| c1ccc2c(c1)c(C1=NCC3(CN4CCC3CC4)O1)cn2CC1CC1 (stereo not given) | 13.2 |
| Cn1cc(C2=NCC3(CCN4CCCC3C4)O2)c2ccccc21 (stereo not given) | 1.12 |
| Cn1cc(C2=NCC3(CN4CCC3CC4)O2)c2cc(O)ccc21 (stereo not given) | 195 |
| Cn1cc(C2=NCC3(CN4CCC3CC4)O2)c2cc([N+](=O)[O-])ccc21 (stereo not given) | 229 |
| c1ccc2c(C3=NCC4(CN5CCC4CC5)O3)c[nH]c2c1 (stereo not given) | 4.79 |
| Cn1cc(C2=NCC3(C[N+]4(C)CCC3CC4)O2)c2ccccc21 (single isomer, unassigned; 22n) | 42.7 |
| Cn1cc(C2=NCC3(C[N+]4(C)CCC3CC4)O2)c2ccccc21 (single isomer, unassigned; 22o) | 10.2 |
| CN1C2CCC1CC1(CN=C(c3cn(C)c4ccccc34)O1)C2 (stereo in doubt; 22b) | 4.57 |
| Cn1cc(C2=NCC3(CC4CCC(C3)[N+]4(C)C)O2)c2ccccc21 (stereo in doubt; 22c) | 5.01 |
| CN1C2CCC1CC1(CN=C(c3cn(C)c4ccccc34)O1)C2 (stereo in doubt; 22d) | 6.31 |
| Cn1cc(C2=NCC3(CC4CCC(C3)[N+]4(C)C)O2)c2ccccc21 (stereo in doubt; 22e) | 3.31 |
